Drawing on ChEMBL document CHEMBL4513216, “Probing the Open Global Health Chemical Diversity Library for Multistage-Active Starting Points for Next-Generation Antimalarials” (ACS Infect Dis, 2020), this text covers cytotoxicity for 40 compounds.

Each structure is given as a SMILES string.

The nature of this series: Toxicity liver stage against HepG2, at 10uM. The format is cell-based. Also noted: test concentration 10 uM, cell line HepG2-A16-CD81EGFP. Particulars: human, HepG2-A16-CD81EGFP cells; read-out: INHIBITION
In outline:
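Uninfected HepG2-A16-CD81EGFP cells, 3 × 10^3 per well, 1536-well, plated on prespotted compound at 10 μM final, parasite-free screening media added to match infected plates; puromycin 10 μM positive, DMSO 0.5% negative; run in parallel with 48 h PbLuc assay at 37 °C, 5% CO2; viability by CellTiter-Glo luminescence, normalized to controls.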

`CC(C)CC(=O)N1CC[C@@H]2CN(CC(=O)N(C)C)S(=O)(=O)[C@@H]2CC1`: the cytotoxicity at 10 µM was 10%.
The result for `CCOC(=O)C1CC2(CCCC2)N2CCC(=O)N12` (stereo not given) reads 1.53%.
In the case of `O=C(c1cc(-n2cccn2)ccc1Cl)N1CCCC(N2CCCC2)C1` (stereo not given), the cytotoxicity at 10 µM was 1.86%.
The result for `O=C(CNCC1(O)CCCN(Cc2cccc(F)c2F)C1=O)NC1CC1` (stereo not given) reads -4.02%.
Consider `CCN(CC)S(=O)(=O)N1CCCN(CC2CCCO2)CC1` (stereo not given), for which the cytotoxicity at 10 µM was 5.69%.
The result for `COc1cccc(CNCc2c(C)nn(C)c2N(C)C)c1` reads -2.51%; that for `Cn1cccc1C(=O)NC[C@H]1C[C@@H]2CN(C(=O)c3ccno3)C[C@H]2O1`, 0.903%.
The result for `CCCS(=O)(=O)N1Cc2ccnn2CC(c2nc(C)no2)C1` (stereo not given) reads 5.98%; that for `O=C(C1CCSCC1)N1CC[C@H]2OCC[C@@]2(COCC2CC2)C1`, -1.16%.
The result for `CS(=O)(=O)N1C[C@H]2CC[C@@H](C1)N(Cc1cscn1)C2=O` reads -9.35%; that for `CC(C)=CCN1C[C@@H]2CC[C@H]1CN(C(=O)CSc1ccncc1)C2`, -0.591%; that for `CC(C)(C)S(=O)(=O)c1ccc(N2CCC(n3cncn3)CC2)cn1`, 3.94%.
As for `CN(Cc1cccs1)C(=O)c1ccc(=O)n(C)c1`, the cytotoxicity at 10 µM was -13.2%.
The result for `Cc1nnc(CN(Cc2cccc(Cl)c2)C(C)C)o1` reads 1.69%; that for `Cc1cc(N[C@H](CO)COCc2ccccc2)n2nc(C)cc2n1`, 0.324%; that for `CCn1ncc2c1CCCC2NCc1cccc2c1OCCO2` (stereo not given), 1.71%.
The result for `Cc1ncsc1C(=O)NCCCN1CCCCCC1=O` reads -3.51%; that for `O=C(NCCO)Nc1ccc(Cl)cc1-n1cccc1`, 7.82%.
The result for `Cc1nc(Nc2ncccn2)cc(C2CCCN2C(C)C)n1` (stereo not given) reads -17.3%; that for `CCn1ccnc1CN1CCCN(C(=O)COC2CCCC2)CC1`, -6.58%.
`OC(COCc1cccs1)Cn1cc(Cl)cn1` (stereo not given): the cytotoxicity at 10 µM is -0.574%.
The result for `c1cc(CN2CCCC2c2noc(C3CC3)n2)on1` (stereo not given) reads -0.628%; that for `CC(C)(C)c1cc(CNC(=O)c2cc(COc3ccccc3)[nH]n2)[nH]n1`, 8.28%.
`O=C(COc1ccccc1F)NCCC(O)c1ccoc1` (stereo not given): the cytotoxicity at 10 µM was -13.4%.
Regarding `Cc1nc(N2CCC3(CCCN(C(C)C)C3=O)C2)c2sccc2n1` (stereo not given), the cytotoxicity at 10 µM came out at 18.6%.
The result for `CCc1nnc(CN2CCN(C(C)=O)CC2)o1` reads 4.39%.
The result for `CCn1nc(C)c2nnn(CC(=O)Nc3ccc(C)cc3)c(=O)c21` reads 8.49%; that for `O=C(c1cccc2c1OCCO2)N1CCCC(n2ccnc2)C1` (stereo not given), -6.92%.
The result for `Cc1ccc(C(=O)N2CCCC(c3cc(C(F)(F)F)[nH]n3)C2)o1` (stereo not given) reads 5.77%; that for `O=C(CCOc1ccccc1F)N1CCCC1Cn1cccn1` (stereo not given), -3.71%.
`COc1ccc(NCCC(=O)NCc2cccnc2N(C)C)cc1`: the cytotoxicity at 10 µM is -2.06%.
The result for `Oc1cccc2ccc(CN3CCC4(CCNCC4)C3)nc12` reads -6.19%; that for `Cc1cc(C2CCCN(CCS(=O)(=O)c3ccccc3)C2)n[nH]1` (stereo not given), -16.7%; that for `O=C(c1ncoc1C1CCCO1)N1CCCC2(CCCCC2)C1` (stereo not given), -5.14%.
The result for `CCCc1noc(C2CCN(C(=O)C3CCCO3)CC2)n1` (stereo not given) reads 0.12%; that for `N#Cc1ccnc(N2CCN(CC(O)c3ccc(F)cc3)CC2)c1` (stereo not given), 2.99%; that for `CN1CCN(C2CCN(Cc3nc(-c4ccoc4)no3)CC2)C1=O`, -2.83%.
For `Cn1nc(CN2CCCCC2)c2c1CN(Cc1ccoc1)C2`, the cytotoxicity at 10 µM was -0.449%.
The result for `CN(C)Cc1noc2c1CN(C(=O)c1ccncc1)CC2` reads -1.28%.
The result for `CN(Cc1ccccn1)C(=O)CNC(=O)N1CCc2ccccc2C1` reads 2.8%.
